ROMK primary: ROMK potassium channel modulators, primary screen, cell-based, thallium flux, MLSMR library; ATP-sensitive inward rectifier potassium channel 1 (Homo sapiens), P48048; Tet-inducible ROMK, thallium flux fluorescence; actives lie on both sides; B-score at 10 µM; 130,000 compounds, 2% hits; AID 1918, 2009;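 active = signal ratio slope over the read window, or its plate-corrected B-score, at least 3 SD from the plate mean, either direction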;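 note: B-score of the F/F0 ratio slope over 7 to 12 s after thallium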
Target sequence (P48048 whole entry, looked up): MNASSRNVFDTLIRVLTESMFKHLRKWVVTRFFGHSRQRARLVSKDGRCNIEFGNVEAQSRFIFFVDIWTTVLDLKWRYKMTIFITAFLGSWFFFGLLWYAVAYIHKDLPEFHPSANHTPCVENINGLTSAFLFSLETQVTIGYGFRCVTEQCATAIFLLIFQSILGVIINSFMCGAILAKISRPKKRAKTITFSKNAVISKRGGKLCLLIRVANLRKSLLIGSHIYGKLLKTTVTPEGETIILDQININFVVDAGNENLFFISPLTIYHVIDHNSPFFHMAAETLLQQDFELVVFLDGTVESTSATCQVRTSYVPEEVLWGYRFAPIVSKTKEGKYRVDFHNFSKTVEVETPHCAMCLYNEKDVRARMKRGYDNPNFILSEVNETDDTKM
bCat nuc transl: modulators of beta-catenin nuclear translocation, primary screen, imaging, HeLa cells, immunofluorescence, high-content; 190,000 compounds, 0.3% hits; nuclear translocation activity, % at 5 µM;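 active = nuclear translocation activity above 50% at 5 µM, with a well cell count of 50 or more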;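 note: per-cell ratio of nuclear to cytoplasmic median beta-catenin stain intensity; plate controls were DMSO negative control for no effect and GSK-3 inhibitor IX positive control for full effect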
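Signal – beta-catenin immunofluorescence imaging with DAPI · Test system – human HeLa cell line · Dosing – 5 µM primary single dose, 0.1% DMSO, 0.02–20 µM confirmation series · Measure – % activation, nuclear-to-cytoplasmic median beta-catenin signal ratio per cell · Incubation – 24 h compound exposure at 37°C, 5% CO2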
MT stabilize HCS: microtubule stabilizers in HeLa cells, primary screen, imaging, high-content imaging; HeLa tubulin immunostaining HCS, 24 h; share of cells brighter than vehicle mean+2SD; % tubulin-high responders, % at 10 µM; 200,000 compounds, 0.83% hits; AID 2205, 2009;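 active = plate Z-score above 3 for both tubulin-high and condensed-nucleus cell shares, with cell loss under 80%, at 10 µM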;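 note: anti alpha tubulin signal scored within the nucleus-defined area of each cell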
* marks the source's active call; other numbers are inactive results; · = no result given. The list is not random: actives were taken first. Their share in the collection is about 1.9%.

SMILES	ROMK primary	bCat nuc transl	MT stabilize HCS
CC(C)(C)c1ccc(OCC(O)CN(CCO)CC(O)Cn2ccc3ccccc32)cc1 (centres undefined)	·	1	2
CCN(CC)Cc1ccccc1Sc1ccccc1	·	-3	3
COC(=O)c1c(C)oc2ccc(N(C(=O)c3ccncc3)S(=O)(=O)c3ccc(C)cc3C)cc12	-0.36	0	14*
CCNc1ccc(Br)cc(C(=O)/C=C/c2ccc(Cl)cc2)c1=O	0.34	-2	16*
CCN(CC)c1ccc(NC(=O)c2ccco2)c(C)c1	·	·	3
O=C(O)CCCN1C(=O)/C(=C/c2ccncc2)SC1=S	-2.1	1	·
O=C(Nc1cccc2ncccc12)C(c1ccccc1)c1ccccc1	0.37	-2	6
Clc1ccc(OCCn2ccnc2)c(Cl)c1	·	0	3
NNC1=N[C@H]2CS(=O)(=O)C[C@H]2S1	0.54	1	5
O=c1c2cc(F)ccc2[nH]c(=S)n1CCCN1CCOCC1	·	-3	5
O=C(c1ccccc1)C(Nc1ccccn1)c1ccccc1 (centres undefined)	-0.054	0	3
CCN(CC)C(=O)CN(c1cc2c(cc1OC)oc1ccccc12)S(=O)(=O)c1ccccc1	-4.6*	4	3
COc1cccc(C2CC3(CC(C)(C)NC(=S)N3)Oc3cc(O)ccc32)c1 (centres undefined)	·	2	4
CCOC(=O)N1CCC(NC(=O)c2cc3c(-c4cccc(OC)c4)nn(C)c3s2)CC1	0.24	0	7.7*
O=C(Nc1ccc(Cl)cn1)c1ccccc1F	2.3	3	17
O=C(CCC(=O)c1ccc(F)cc1)Nc1cccc(S(=O)(=O)Nc2cccc(Cl)c2)c1	0.33	-2	1
Cc1ccc(SCc2nc(-c3ccncc3)no2)cc1	·	-1	3
C=CCn1c(SCC(=O)Nc2ccccc2-c2ccccc2)nc2cc(C(=O)O)ccc2c1=O	0.43	-5	5
CC(/C=N/NC(=O)c1cc(-c2ccc(Cl)cc2)nc2ccccc12)=C\c1ccco1	0.67	235*	14
CC(NC(=O)/C(C#N)=C/c1ccco1)c1ccccc1 (centres undefined)	·	0	·
Cc1cc(C(C)(C)C)ccc1OCCCCN1CCCC1	-1.4	8	4
Cc1ccc(NC(=O)CC(NCC2CCCO2)C(=O)O)cc1C (centres undefined)	-0.6	8	2
CCCc1cc(C(=O)N/N=C/c2ccc(CC)s2)c2ccccc2n1	·	·	34*
OCCNCC(O)Cn1c2ccccc2c2ccccc21 (centres undefined)	-2.9	4	6
O=C(N/C(=C\c1ccco1)C(=O)N1CCOCC1)c1ccco1	·	2	2
SMILES	ROMK primary	bCat nuc transl	MT stabilize HCS
Cc1nn(-c2ccccc2)c(Cl)c1C(=O)NCc1cccs1	·	1	3
COC(=O)c1c(C)oc2ccc(N(C(=O)c3ccncc3)S(=O)(=O)c3ccc(C)cc3)cc12	0.24	162*	13
COc1ccc(NC(=O)c2cc([N+](=O)[O-])ccc2N2CCCC2)cc1	0.87	5	3
COc1ccc(/C=N/NC(=O)c2cccc([N+](=O)[O-])c2)cc1OC(=O)c1ccccc1	2.4	-4	41*
CCOC(=O)c1nc2sc(C)c(C)c2c(=O)[nH]1	-0.51	·	4
CC/C(=N\NC(=O)c1cc(C)nc2ccccc12)c1ccc(C)s1	·	-2	4
N#CC1=C(N)N=C(SCc2cccc3ccccc23)C(C(N)=O)C12CCCCC2 (centres undefined)	-0.37	·	2
CCn1c2ccccc2c2cc(NC(=O)c3cccc(OC)c3)ccc21	·	-1	31*
CN(N)C(=S)Nc1ccc(Cl)cc1	0.071	2	2
CCC(C)c1ccccc1NC(=O)COC(=O)c1ccc2[nH]c3c(c2c1)CCCC3 (centres undefined)	0.5	0	13*
CC1CCN(C(=O)CCNC(=O)Cn2cnc3sc4c(c3c2=O)CCCC4)CC1	-0.064	·	2
Cc1ccc(NC(=O)CSc2nc(-c3ccco3)cc(C(F)(F)F)n2)cc1C	·	28	49*
CCCN(Cc1cc2cc(OC)ccc2[nH]c1=O)C(=O)c1ccncc1	-0.044	0	13*
Cc1cccc2cc(CN(Cc3ccc(F)cc3)Cc3nnnn3C3CCCC3)c(=O)[nH]c12	0.79	-3	4
Cc1cccc(OCCn2c(=O)oc3ccc(C)cc32)c1	-2.3	0	1
CN(Cc1ccccc1)S(=O)(=O)c1ccccc1[N+](=O)[O-]	·	-1	3
COCCOC(=O)c1[nH]c2c(c1C)C(=O)CC(c1ccco1)C2 (centres undefined)	·	66*	10
CCOc1ccc(NC(=O)CN(c2ccc([N+](=O)[O-])cc2)S(=O)(=O)c2ccccc2)cc1	0.44	0	14*
COc1cc(/C=N/NC(=O)c2ccc(CSc3nc4ccccc4[nH]3)cc2)ccc1O	0.84	-1	5
C=CCn1c(SCc2csc(C)n2)nc2sc3c(c2c1=O)CCC(C)C3 (centres undefined)	·	1	26*
COC(=O)c1c(-c2ccc(C)cc2)csc1NC(=O)Cc1ccc(OC)c(OC)c1	-1.4	·	3
C=CCOc1c(Cl)cc(CNc2ccc(N(C)C)cc2)cc1OC	·	4	32*
COc1ccc(/C(N)=N/OC(=O)CCCN2C(=O)c3ccccc3C2=O)cc1OC	0.79	-5	3
O=C(CNC(=O)c1ccc(F)cc1)Nc1ccccc1C(F)(F)F	·	0	·
CCN1/C(=C/c2ccc3cc(C)ccc3[n+]2C)Sc2ccc3sccc3c21	-1.3	·	77*
SMILES	ROMK primary	bCat nuc transl	MT stabilize HCS
Cc1ccc(-c2nnc3n2N=C(c2ccc(Br)cc2)CS3)cc1	·	0	4
COC(=O)NC(=S)Nc1ccc(Oc2ccc(Cl)cc2)c(Cl)c1	0.93	3	1
COc1ccccc1N1CCN(c2cc(=O)n(Cc3ccc(F)cc3)c(=O)[nH]2)CC1	·	1	22*
O=C(COc1ccc(C(=O)c2ccccc2)cc1)NCc1ccc(F)cc1	·	158*	9.7*
Cc1cccc(NCc2nc3ccccc3n2Cc2ccccc2)c1	-0.24	·	1
Cc1ccc(S(=O)(=O)N2CCN(C(=O)N(C)C)CC2)cc1	-0.54	0	2
O=C(Cn1cnc2sc(-c3ccccc3)cc2c1=O)NCc1ccccc1	1.9	·	36*
CN(C)C(=O)c1nc2ccc(Cl)cn2c1CNCc1ccccc1OC(F)(F)F	0.066	-1	3
CCN(CC(=O)NC(C)C)C(=O)[C@@H](NC(=O)c1ccco1)C(C)C	-0.3	-2	2
COc1cc(OC)cc(C(=O)NCCCN2CCN(CCCNC(=O)c3cc(OC)cc(OC)c3)CC2)c1	-0.53	-5	2
NC(=O)COC(=O)c1ccccc1OCc1ccccc1Cl	·	-4	4
CSc1nc2ccccc2cc1/C=C(\C#N)c1cccc(Cl)c1	·	0	34*
